Source: the M2OR odorant receptor database

Experiments:
Settings in all cases: stereoisomer not certain
OR1G1 (Homo sapiens) = molecular target: T1, OR1G1 (Homo sapiens) (UniProt P47890)
T1 sequence (whole entry): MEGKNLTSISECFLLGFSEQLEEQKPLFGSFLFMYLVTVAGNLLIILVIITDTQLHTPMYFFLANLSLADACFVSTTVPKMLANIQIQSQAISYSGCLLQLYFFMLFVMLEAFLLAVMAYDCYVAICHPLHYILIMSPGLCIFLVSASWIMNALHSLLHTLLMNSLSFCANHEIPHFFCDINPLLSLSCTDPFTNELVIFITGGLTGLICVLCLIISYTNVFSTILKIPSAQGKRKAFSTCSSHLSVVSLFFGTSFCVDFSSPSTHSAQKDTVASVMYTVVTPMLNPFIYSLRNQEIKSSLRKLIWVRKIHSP
In short: (§1)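 Whether a receptor–molecule pair is responsive (active) rests on the original authors' judgment that its measured signal was statistically different from baseline. Pairs without that judgment are non-responsive (inactive). Sources used varied assay methods, commonly transient luciferase assays in mammalian cell lines.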

OR1L3 (Homo sapiens) = molecular target: T2, OR1L3 (Homo sapiens) (UniProt Q8NH93)
T2 sequence (whole entry): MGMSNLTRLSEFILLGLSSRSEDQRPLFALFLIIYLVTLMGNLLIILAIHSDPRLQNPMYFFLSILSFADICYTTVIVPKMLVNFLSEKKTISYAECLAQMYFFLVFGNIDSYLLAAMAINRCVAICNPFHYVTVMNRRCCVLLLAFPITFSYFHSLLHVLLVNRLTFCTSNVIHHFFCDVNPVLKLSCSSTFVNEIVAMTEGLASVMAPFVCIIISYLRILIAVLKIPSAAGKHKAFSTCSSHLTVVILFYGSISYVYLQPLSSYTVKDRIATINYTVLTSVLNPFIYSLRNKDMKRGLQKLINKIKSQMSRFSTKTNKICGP
In short: as §1

OR1F1 (Homo sapiens) = OR1F1 (Homo sapiens) (UniProt O43749)
In short: as §1

OR1F12P (Homo sapiens) = OR1F12P (Homo sapiens) (UniProt Q8NHA8)
In short: as §1

OR1F1 = test system: OR1F1
In short: as §1

OR1I1 (Homo sapiens) = OR1I1 (Homo sapiens) (UniProt O60431)
In short: as §1

OR1J1 (Homo sapiens) = OR1J1 (Homo sapiens) (UniProt Q8NGS3)
In short: as §1

OR1J2 (Homo sapiens) = OR1J2 (Homo sapiens) (UniProt Q8NGS2)
In short: as §1

OR1J4 (Homo sapiens) = OR1J4 (Homo sapiens) (UniProt Q8NGS1)
In short: as §1

OR1K1 (Homo sapiens) = OR1K1 (Homo sapiens) (UniProt Q8NGR3)
In short: as §1

OR1L1 = test system: OR1L1
In short: as §1

OR1L4 (Homo sapiens) = OR1L4 (Homo sapiens) (UniProt Q8NGR5)
In short: as §1

OR1L4 = test system: OR1L4
In short: as §1

OR1L6 = test system: OR1L6
In short: as §1

OR1L8 (Homo sapiens) = OR1L8 (Homo sapiens) (UniProt Q8NGR8)
In short: as §1

OR1L8 T27P R211P = test system: OR1L8 T27P R211P
In short: as §1

OR1M1 (Homo sapiens) = OR1M1 (Homo sapiens) (UniProt Q8NGA1)
In short: as §1

OR1E3 (Homo sapiens) = OR1E3 (Homo sapiens) (UniProt Q8WZA6)
In short: as §1

OR1L1 (Homo sapiens) = OR1L1 (Homo sapiens) (UniProt Q8NH94)
In short: as §1

OR1L6 (Homo sapiens) = OR1L6 (Homo sapiens) (UniProt Q8NGR2)
In short: as §1

Measured: odorant receptor agonist call;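 note: active if original authors judged signal statistically different from baseline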

OR1L4 (Homo sapiens), sequence (Q8NGR5 whole entry): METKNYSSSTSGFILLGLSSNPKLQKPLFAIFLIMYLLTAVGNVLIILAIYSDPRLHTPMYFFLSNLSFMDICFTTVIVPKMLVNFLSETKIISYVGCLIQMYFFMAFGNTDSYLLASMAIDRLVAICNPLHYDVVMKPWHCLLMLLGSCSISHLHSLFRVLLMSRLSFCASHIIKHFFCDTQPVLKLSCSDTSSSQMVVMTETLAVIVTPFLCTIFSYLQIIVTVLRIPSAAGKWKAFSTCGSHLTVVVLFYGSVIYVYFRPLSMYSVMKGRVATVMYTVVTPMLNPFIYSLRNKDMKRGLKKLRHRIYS
OR1F12P (Homo sapiens), sequence (Q8NHA8 whole entry): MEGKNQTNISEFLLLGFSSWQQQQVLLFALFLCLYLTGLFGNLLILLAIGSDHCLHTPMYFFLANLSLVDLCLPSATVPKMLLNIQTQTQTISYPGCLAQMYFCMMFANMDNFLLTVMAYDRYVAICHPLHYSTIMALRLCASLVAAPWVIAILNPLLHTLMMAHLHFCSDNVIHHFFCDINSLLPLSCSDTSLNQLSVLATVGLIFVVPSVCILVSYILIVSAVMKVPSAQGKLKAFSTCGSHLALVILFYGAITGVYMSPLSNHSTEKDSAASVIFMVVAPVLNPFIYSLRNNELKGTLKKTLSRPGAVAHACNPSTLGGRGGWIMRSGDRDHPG
OR1I1 (Homo sapiens), sequence (O60431 whole entry): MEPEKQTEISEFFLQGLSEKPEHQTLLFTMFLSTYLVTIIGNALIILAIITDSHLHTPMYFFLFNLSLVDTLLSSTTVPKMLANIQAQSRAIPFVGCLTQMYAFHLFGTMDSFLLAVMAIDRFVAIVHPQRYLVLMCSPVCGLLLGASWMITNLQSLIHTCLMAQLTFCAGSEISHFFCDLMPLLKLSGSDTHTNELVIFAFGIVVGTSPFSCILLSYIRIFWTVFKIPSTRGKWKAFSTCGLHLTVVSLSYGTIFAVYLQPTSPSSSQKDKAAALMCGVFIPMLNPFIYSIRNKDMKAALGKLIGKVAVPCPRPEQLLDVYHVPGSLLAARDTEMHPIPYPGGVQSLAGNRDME
OR1K1 (Homo sapiens), sequence (Q8NGR3 whole entry): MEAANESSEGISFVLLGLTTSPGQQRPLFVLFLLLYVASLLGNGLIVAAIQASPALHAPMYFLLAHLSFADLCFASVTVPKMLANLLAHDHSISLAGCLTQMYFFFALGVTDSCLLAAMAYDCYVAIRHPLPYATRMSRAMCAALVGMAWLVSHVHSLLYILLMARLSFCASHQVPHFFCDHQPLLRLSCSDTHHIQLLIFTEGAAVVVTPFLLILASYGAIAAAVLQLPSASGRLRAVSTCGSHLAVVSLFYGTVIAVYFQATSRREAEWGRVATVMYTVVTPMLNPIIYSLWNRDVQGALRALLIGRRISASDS
OR1J1 (Homo sapiens), sequence (Q8NGS3 whole entry): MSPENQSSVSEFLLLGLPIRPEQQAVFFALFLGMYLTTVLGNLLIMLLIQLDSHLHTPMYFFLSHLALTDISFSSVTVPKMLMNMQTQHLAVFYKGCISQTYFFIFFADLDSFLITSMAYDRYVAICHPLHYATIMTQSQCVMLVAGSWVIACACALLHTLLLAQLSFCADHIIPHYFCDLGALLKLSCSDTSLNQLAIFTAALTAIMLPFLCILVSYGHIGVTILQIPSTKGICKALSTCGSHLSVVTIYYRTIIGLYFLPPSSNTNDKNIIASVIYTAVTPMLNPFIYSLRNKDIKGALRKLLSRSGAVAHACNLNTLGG
OR1M1 (Homo sapiens), sequence (Q8NGA1 whole entry): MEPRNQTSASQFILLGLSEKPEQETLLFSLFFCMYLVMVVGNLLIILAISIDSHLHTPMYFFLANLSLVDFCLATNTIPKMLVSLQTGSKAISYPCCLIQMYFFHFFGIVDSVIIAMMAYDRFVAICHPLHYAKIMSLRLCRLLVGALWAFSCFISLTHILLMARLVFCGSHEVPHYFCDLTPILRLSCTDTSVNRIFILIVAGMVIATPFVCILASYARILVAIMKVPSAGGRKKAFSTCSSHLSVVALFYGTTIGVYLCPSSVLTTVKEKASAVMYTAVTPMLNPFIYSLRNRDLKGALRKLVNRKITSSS
OR1F1 (Homo sapiens), sequence (O43749 whole entry): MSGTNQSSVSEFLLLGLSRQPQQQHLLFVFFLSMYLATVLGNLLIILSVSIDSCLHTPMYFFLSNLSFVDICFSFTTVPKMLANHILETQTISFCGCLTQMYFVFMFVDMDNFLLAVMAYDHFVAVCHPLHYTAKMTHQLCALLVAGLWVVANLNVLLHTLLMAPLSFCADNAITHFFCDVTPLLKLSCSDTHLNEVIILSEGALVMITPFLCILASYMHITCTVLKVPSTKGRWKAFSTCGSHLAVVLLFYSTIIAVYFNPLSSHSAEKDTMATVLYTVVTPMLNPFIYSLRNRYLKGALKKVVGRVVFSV
OR1L8 (Homo sapiens), sequence (Q8NGR8 whole entry): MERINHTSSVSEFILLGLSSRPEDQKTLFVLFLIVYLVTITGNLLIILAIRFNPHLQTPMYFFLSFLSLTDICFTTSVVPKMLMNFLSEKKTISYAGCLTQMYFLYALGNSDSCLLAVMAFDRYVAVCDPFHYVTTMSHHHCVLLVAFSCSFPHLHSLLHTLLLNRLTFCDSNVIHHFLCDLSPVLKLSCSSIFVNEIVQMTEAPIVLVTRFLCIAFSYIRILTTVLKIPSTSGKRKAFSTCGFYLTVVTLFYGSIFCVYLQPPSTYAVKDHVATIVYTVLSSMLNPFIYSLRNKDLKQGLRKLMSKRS
OR1L4, sequence (as listed by the source): as the sequence (Q8NGR5 whole entry) above, with G234R counted along it
OR1L6 (Homo sapiens), sequence (Q8NGR2 whole entry): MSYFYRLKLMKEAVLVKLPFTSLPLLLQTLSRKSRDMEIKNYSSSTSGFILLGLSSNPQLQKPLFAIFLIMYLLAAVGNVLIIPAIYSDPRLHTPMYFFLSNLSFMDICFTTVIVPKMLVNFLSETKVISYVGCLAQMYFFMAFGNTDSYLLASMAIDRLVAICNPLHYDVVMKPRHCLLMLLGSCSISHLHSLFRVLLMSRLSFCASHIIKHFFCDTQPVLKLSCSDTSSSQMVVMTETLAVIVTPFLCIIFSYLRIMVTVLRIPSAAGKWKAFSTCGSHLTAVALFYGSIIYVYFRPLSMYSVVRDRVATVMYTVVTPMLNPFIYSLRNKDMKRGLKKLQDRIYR
OR1L6, sequence (as listed by the source): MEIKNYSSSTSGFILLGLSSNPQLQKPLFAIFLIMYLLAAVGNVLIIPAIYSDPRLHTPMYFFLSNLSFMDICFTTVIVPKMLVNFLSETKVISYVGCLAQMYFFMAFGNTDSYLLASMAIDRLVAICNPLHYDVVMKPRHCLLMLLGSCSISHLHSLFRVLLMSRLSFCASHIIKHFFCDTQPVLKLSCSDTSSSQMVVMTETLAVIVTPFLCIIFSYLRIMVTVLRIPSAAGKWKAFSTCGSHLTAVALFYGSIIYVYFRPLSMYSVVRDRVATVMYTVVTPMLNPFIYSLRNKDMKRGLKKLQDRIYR
OR1L1, sequence (as listed by the source): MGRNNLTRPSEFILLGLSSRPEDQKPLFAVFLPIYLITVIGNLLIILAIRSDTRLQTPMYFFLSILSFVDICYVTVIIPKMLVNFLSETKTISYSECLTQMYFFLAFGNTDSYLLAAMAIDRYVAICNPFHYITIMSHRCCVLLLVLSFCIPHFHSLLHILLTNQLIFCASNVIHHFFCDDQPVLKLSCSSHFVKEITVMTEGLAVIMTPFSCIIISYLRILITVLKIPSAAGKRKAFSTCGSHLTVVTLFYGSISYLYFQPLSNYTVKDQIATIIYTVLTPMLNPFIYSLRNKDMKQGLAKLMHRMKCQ
OR1F1, sequence (as listed by the source): as the sequence (O43749 whole entry) above, with F75S counted along it
OR1L1 (Homo sapiens), sequence (Q8NH94 whole entry): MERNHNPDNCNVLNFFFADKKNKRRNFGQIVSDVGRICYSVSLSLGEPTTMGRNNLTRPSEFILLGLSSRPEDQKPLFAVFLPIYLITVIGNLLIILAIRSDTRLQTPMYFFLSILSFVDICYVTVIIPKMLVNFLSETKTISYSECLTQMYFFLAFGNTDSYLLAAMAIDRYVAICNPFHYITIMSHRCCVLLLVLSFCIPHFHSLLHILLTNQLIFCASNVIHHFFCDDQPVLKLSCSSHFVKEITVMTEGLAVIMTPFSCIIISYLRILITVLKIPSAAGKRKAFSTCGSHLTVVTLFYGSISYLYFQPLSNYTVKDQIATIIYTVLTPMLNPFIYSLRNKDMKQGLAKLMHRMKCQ
OR1J2 (Homo sapiens), sequence (Q8NGS2 whole entry): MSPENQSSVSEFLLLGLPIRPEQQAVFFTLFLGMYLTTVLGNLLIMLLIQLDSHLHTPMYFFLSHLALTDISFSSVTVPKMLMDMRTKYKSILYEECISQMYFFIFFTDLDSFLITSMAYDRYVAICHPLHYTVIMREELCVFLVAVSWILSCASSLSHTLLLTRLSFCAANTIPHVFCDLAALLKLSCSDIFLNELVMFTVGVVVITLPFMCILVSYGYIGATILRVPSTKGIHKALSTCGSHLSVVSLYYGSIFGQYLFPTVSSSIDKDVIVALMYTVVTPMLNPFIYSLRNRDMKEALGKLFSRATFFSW
OR1J4 (Homo sapiens), sequence (Q8NGS1 whole entry): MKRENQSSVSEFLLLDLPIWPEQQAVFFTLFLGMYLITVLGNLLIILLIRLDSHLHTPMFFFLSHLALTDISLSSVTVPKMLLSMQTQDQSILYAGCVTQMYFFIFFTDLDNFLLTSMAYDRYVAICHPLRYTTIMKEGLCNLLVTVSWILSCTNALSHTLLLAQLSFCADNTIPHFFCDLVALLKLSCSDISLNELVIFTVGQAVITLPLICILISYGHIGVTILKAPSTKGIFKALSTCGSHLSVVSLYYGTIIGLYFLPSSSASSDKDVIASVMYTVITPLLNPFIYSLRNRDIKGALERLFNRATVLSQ

CC(=O)CCc1ccc2c(c1)OCO2
active: OR1G1 (Homo sapiens)

CC(C=O)Cc1ccc2c(c1)OCO2 (stereo not given)
inactive: OR1G1 (Homo sapiens)

c1ccncc1
active: OR1G1 (Homo sapiens)

C=CCc1ccc(OC)cc1
inactive: OR1G1 (Homo sapiens) | OR1L3 (Homo sapiens)

C=CCOC(=O)Cc1ccccc1
not listed: OR1E3 (Homo sapiens) | OR1L1 (Homo sapiens) | OR1L6 (Homo sapiens)
inactive: all other assays above

C=CCc1ccc2c(c1)OCO2
active: OR1G1 (Homo sapiens)

O=Cc1ccccc1
active: OR1G1 (Homo sapiens)
inactive: OR1L3 (Homo sapiens)

COc1ccc(C=O)cc1
inactive: OR1G1 (Homo sapiens)

O=CC=Cc1ccccc1
inactive: OR1L3 (Homo sapiens)

Cc1c([N+](=O)[O-])c(C)c([N+](=O)[O-])c(C(C)(C)C)c1[N+](=O)[O-]
not listed: OR1F1 | OR1J2 (Homo sapiens) | OR1J4 (Homo sapiens) | OR1L1 | OR1L4 | OR1L6 | OR1L8 T27P R211P
inactive: all other assays above
